The source made the active and inactive calls. The rule behind the calls is not given here.
Tests used:
Trypanosoma cruzi = assay: Antiprotozoal activity against trypomastigotes form of Trypanosoma cruzi Y at 250 ug/ml after 24 hrs; assay type: functional
Outline: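 Bloodstream trypomastigotes taken from blood of T. cruzi-infected mice and incubated with test compound (DMSO solution) for 24 h at 4°. Parasites then counted. Assay done three times.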

Leishmania donovani [1] = assay: Antiprotozoal activity against promastigotes form of Leishmania donovani pp-75 assessed as total lysis of parasites at 100 ug/ml after 24 hrs; assay type: functional, organism-based
Outline: (§1)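 Promastigotes of each Leishmania strain exposed to test compound at 100 µg/ml, dissolved in DMSO, for 24 h at 28°. Viability judged by direct inverted-microscope observation and scored against controls: 0 no lysis; + less mobile; ++ modified or immobilized; +++ total lysis. Three independent runs.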

Leishmania braziliensis [2] = assay: Antiprotozoal activity against promastigotes form of Leishmania braziliensis 2903 assessed as total lysis of parasites at 100 ug/ml after 24 hrs; assay type: functional, organism-based
Outline: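 Promastigotes exposed to compound (dissolved in DMSO) at 100 µg/ml for 24 h at 28°. Viability judged by direct observation under an inverted microscope and scored as 0 (no lysis), + (less mobile than controls), ++ (modified or immobilized) or +++ (total lysis). Each assay run three times. Glucantime and pentamidine used as control drugs.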

Leishmania amazonensis [3] = assay: Antiprotozoal activity against promastigotes form of Leishmania amazonensis H-142 assessed as total lysis of parasites at 100 ug/ml after 24 hrs; assay type: functional, organism-based; outline: as §1
Leishmania amazonensis [4] = assay: Antiprotozoal activity against promastigotes form of Leishmania amazonensis LV79 assessed as total lysis of parasites at 100 ug/ml after 24 hrs; assay type: functional, organism-based; outline: as §1
Leishmania donovani [5] = assay: Antiprotozoal activity against promastigotes form of Leishmania donovani pp-75 assessed as less mobile parasites at 100 ug/ml after 24 hrs; assay type: functional, organism-based; outline: as §1
Leishmania braziliensis [6] = assay: Antiprotozoal activity against promastigotes form of Leishmania braziliensis 2903 assessed as immobilized parasites at 100 ug/ml after 24 hrs; assay type: functional, organism-based; outline: as §1
Leishmania amazonensis [7] = assay: Antiprotozoal activity against promastigotes form of Leishmania amazonensis H-142 assessed as less mobile parasites at 100 ug/ml after 24 hrs; assay type: functional, organism-based; outline: as §1
Leishmania amazonensis [8] = assay: Antiprotozoal activity against promastigotes form of Leishmania amazonensis LV79 assessed as less mobile parasites at 100 ug/ml after 24 hrs; assay type: functional, organism-based; outline: as §1
Leishmania donovani [9] = assay: Antiprotozoal activity against promastigotes form of Leishmania donovani pp-75 assessed as immobilized parasites at 100 ug/ml after 24 hrs; assay type: functional, organism-based; outline: as §1

Q: `COc1cccc2c1-c1c3c(c(OC)c4ccnc(c14)C2=O)OCO3` was tested. Which Activity (Trypanosoma cruzi) did it give?
A: Its Activity is 46.6%.

Q: Which Activity (Trypanosoma cruzi) does the source give for `COc1c2c3c(c4c1OCO4)-c1ccc(O)cc1C(C)(O)C3=NCC2` (stereo not given) here?
A: Its Activity is 0%.

Q: How did the Activity (Trypanosoma cruzi) turn out when `COc1c(O)c2c3c(c1OC)-c1ccccc1C[C@H]3NCC2` was run?
A: The Activity was 68.2%.

Q: How did the Activity (Trypanosoma cruzi) turn out when `COc1cccc2c1-c1c3c(c(OC)c4c1[C@@H](C2)NCC4)OCO3` was run?
A: Its Activity is 35.7%.

Q: For `COc1c(O)c2c3c(c1OC)-c1ccc(O)cc1C[C@@H]3NCC2`, which Activity (Trypanosoma cruzi) is on record?
A: The Activity was 2.55%.

Q: How did the Activity (Leishmania donovani [1]) turn out when `N=C(N)c1ccc(OCCCCCOc2ccc(C(=N)N)cc2)cc1` was run?
A: The Activity was “Active”.

Q: What about the Activity (Leishmania braziliensis [2]) of the same compound?
A: The Activity was “Active”.

Q: And the Activity (Leishmania amazonensis [3])?
A: The Activity was “Active”.

Q: What about the Activity (Leishmania amazonensis [4]) of the same compound?
A: The Activity was “Active”.

Q: With `COc1c(O)cc(CCN(C)C)c2ccc3ccccc3c12` [ARGENTININE] as the compound, how does the Activity (Leishmania donovani [5]) read?
A: The Activity was “Active”.

Q: And the Activity (Leishmania braziliensis [6])?
A: Its Activity is “Active”.

Q: What about the Activity (Leishmania amazonensis [7]) of the same compound?
A: Its Activity is “Active”.

Q: And the Activity (Leishmania amazonensis [8])?
A: The Activity was “Active”.

Q: What about the Activity (Trypanosoma cruzi) of the same compound?
A: The Activity was 81.3%.

Q: Which Activity (Leishmania donovani [9]) does the source give for `COc1cc2c(cc1O)C[C@H]1c3cc(O)c(OC)cc3CCN1C2` [COREXIMINE] here?
A: Its Activity is “Active”.

Q: And the Activity (Leishmania braziliensis [6])?
A: Its Activity is “Active”.

Q: What about the Activity (Leishmania amazonensis [7]) of the same compound?
A: The Activity was “Active”.

Q: And the Activity (Leishmania amazonensis [8])?
A: Its Activity is “Active”.

Q: And the Activity (Trypanosoma cruzi)?
A: The Activity was 0%.

Q: For `COc1c2c3c(c4c1OCO4)-c1c(O)cccc1C[C@H]3NCC2` [ELMERRILLICINE], which Activity (Trypanosoma cruzi) is on record?
A: The Activity was 0%.

Q: Which Activity (Trypanosoma cruzi) does the source give for `CN(C)c1ccc(C(=C2C=CC(=[N+](C)C)C=C2)c2ccc(N(C)C)cc2)cc1.[Cl-]` [GENTIAN VIOLET] here?
A: Its Activity is 100%.

Q: For `COc1c(O)c(OC)c2c3c1CCN=C3C(C)(O)c1cc(O)ccc1-2` (stereo not given) [ISOGUATTOUREGIDINE], which Activity (Leishmania donovani [1]) is on record?
A: Its Activity is “Active”.

Q: What about the Activity (Leishmania braziliensis [6]) of the same compound?
A: The Activity was “Active”.

Q: What about the Activity (Leishmania amazonensis [3]) of the same compound?
A: Its Activity is “Active”.

Q: And the Activity (Leishmania amazonensis [4])?
A: The Activity was “Active”.

Q: And the Activity (Trypanosoma cruzi)?
A: The Activity was 92%.

Q: For MEGLUMINE ANTIMONATE, which Activity (Leishmania donovani [1]) is on record?
A: Its Activity is “Active”.

Q: What about the Activity (Leishmania braziliensis [2]) of the same compound?
A: The Activity was “Active”.

Q: What about the Activity (Leishmania amazonensis [3]) of the same compound?
A: Its Activity is “Active”.

Q: What about the Activity (Leishmania amazonensis [4]) of the same compound?
A: Its Activity is “Active”.

— ChEMBL document CHEMBL1148039, “New aporphine alkaloids from guatteria foliosa” (1994)
